# Data from ChEMBL document CHEMBL1806444, “Synthesis of new chalcone derivatives bearing 2,4-thiazolidinedione and benzoic acid moieties as potential anti-bacterial agents” (2011).
# How the values were obtained:
# Format in all cases: functional
# [1] = system: Staphylococcus aureus; assay: Antibacterial activity against 10^5 CFU/mL Staphylococcus aureus KCTC 503 assessed as inhibition of bacterial growth after 24 hrs by microtiter enzyme-linked immunosorbent assay; settings: KCTC 503, 24 h
# [2] = system: Escherichia coli; assay: Antibacterial activity against 10^5 CFU/mL Escherichia coli 1356 assessed as inhibition of bacterial growth after 24 hrs by microtiter enzyme-linked immunosorbent assay; settings: Escherichia coli, 1356, 24 h
# [3] = system: Escherichia coli; assay: Antibacterial activity against 10^5 CFU/mL Escherichia coli 1682 assessed as inhibition of bacterial growth after 24 hrs by microtiter enzyme-linked immunosorbent assay; settings: Escherichia coli, 1682, 24 h
# [4] = system: Staphylococcus aureus; assay: Antibacterial activity against 10^5 CFU/mL Staphylococcus aureus RN4220 assessed as inhibition of bacterial growth after 24 hrs by microtiter enzyme-linked immunosorbent assay; settings: RN4220, 24 h
# [5] = system: Staphylococcus aureus; assay: Antibacterial activity against 10^5 CFU/mL quinolone-resistant Staphylococcus aureus CCARM 3505 assessed as inhibition of bacterial growth after 24 hrs by microtiter enzyme-linked immunosorbent assay; settings: CCARM 3505, 24 h
# Summary of the method: (§1)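 Broth microdilution MIC. Bacteria grown to mid-log phase in Mueller-Hinton broth, diluted 1000-fold, and inoculated at 10⁵ CFU/mL in MHB, 0.2 mL/well in 96-well plates. Compounds dissolved in DMSO, final DMSO not exceeding 0.05%, in serial dilutions. Oxacillin and norfloxacin served as positive controls. MIC is the lowest concentration giving complete growth inhibition after 24 h at 37 °C.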
# [6] = system: Staphylococcus aureus; assay: Antibacterial activity against 10^5 CFU/mL methicillin-resistant Staphylococcus aureus CCARM 3506 assessed as inhibition of bacterial growth after 24 hrs by microtiter enzyme-linked immunosorbent assay; settings: CCARM 3506, 24 h; summary of the method: as §1
# [7] = system: Staphylococcus aureus; assay: Antibacterial activity against 10^5 CFU/mL quinolone-resistant Staphylococcus aureus CCARM 3519 assessed as inhibition of bacterial growth after 24 hrs by microtiter enzyme-linked immunosorbent assay; settings: CCARM 3519, 24 h; summary of the method: as §1
# [8] = system: Staphylococcus aureus; assay: Antibacterial activity against 10^5 CFU/mL methicillin-resistant Staphylococcus aureus CCARM 3167 assessed as inhibition of bacterial growth after 24 hrs by microtiter enzyme-linked immunosorbent assay; settings: CCARM 3167, 24 h; summary of the method: as §1
# [9] = system: Staphylococcus aureus; assay: Ratio of Norfloxacin MIC to compound MIC for methicillin-resistant Staphylococcus aureus CCARM 3167
# [10] = system: Staphylococcus aureus; assay: Ratio of oxacillin MIC to compound MIC for methicillin-resistant Staphylococcus aureus CCARM 3506
# [11] = system: Staphylococcus aureus; assay: Ratio of Norfloxacin MIC to compound MIC for methicillin-resistant Staphylococcus aureus CCARM 3506
# [12] = system: Staphylococcus aureus; assay: Ratio of oxacillin MIC to compound MIC for methicillin-resistant Staphylococcus aureus CCARM 3167
SMILES,MIC [1] [µg/mL],MIC [2] [µg/mL],MIC [3] [µg/mL],MIC [4] [µg/mL],MIC [5] [µg/mL],MIC [6] [µg/mL],MIC [7] [µg/mL],MIC [8] [µg/mL],Ratio [9],Ratio [10],Ratio [11],Ratio [12]
O=C(O)c1ccc(CN2C(=O)S/C(=C\c3ccc(/C=C/C(=O)c4ccc(Cl)cc4Cl)cc3)C2=O)cc1,> 64,> 64,> 64,> 64,,,,,,,,
O=C(O)c1ccc(CN2C(=O)S/C(=C\c3ccc(/C=C/C(=O)c4ccccc4F)cc3)C2=O)cc1,> 64,> 64,> 64,> 64,,,,,,,,
O=C(O)c1ccc(CN2C(=O)S/C(=C\c3ccc(/C=C/C(=O)c4ccc(F)cc4)cc3)C2=O)cc1,> 64,> 64,> 64,> 64,,,,,,,,
O=C(O)c1ccc(CN2C(=O)S/C(=C\c3ccc(/C=C/C(=O)c4ccccc4Cl)cc3)C2=O)cc1,2,> 64,> 64,1,2,1,2,1,,,,
O=C(O)c1ccc(CN2C(=O)S/C(=C\c3ccc(/C=C/C(=O)c4cccc(Cl)c4)cc3)C2=O)cc1,> 64,> 64,> 64,> 64,,,,,,,,
O=C(O)c1ccc(CN2C(=O)S/C(=C\c3ccc(/C=C/C(=O)c4ccc(Cl)cc4)cc3)C2=O)cc1,> 64,> 64,> 64,> 64,,,,,,,,
O=C(O)c1ccc(CN2C(=O)S/C(=C\c3ccc(/C=C/C(=O)c4ccccc4Br)cc3)C2=O)cc1,4,> 64,> 64,2,2,1,2,1,,,,
O=C(O)c1ccc(CN2C(=O)S/C(=C\c3ccc(/C=C/C(=O)c4cccc(Br)c4)cc3)C2=O)cc1,> 64,> 64,> 64,> 64,,,,,,,,
O=C(O)c1ccc(CN2C(=O)S/C(=C\c3ccc(/C=C/C(=O)c4ccc(Br)cc4)cc3)C2=O)cc1,> 64,> 64,> 64,> 64,,,,,,,,
COc1ccccc1C(=O)/C=C/c1ccc(/C=C2\SC(=O)N(Cc3ccc(C(=O)O)cc3)C2=O)cc1,4,> 64,> 64,2,4,2,2,2,,,,
COc1cccc(C(=O)/C=C/c2ccc(/C=C3\SC(=O)N(Cc4ccc(C(=O)O)cc4)C3=O)cc2)c1,> 64,> 64,> 64,> 64,,,,,,,,
COc1ccc(C(=O)/C=C/c2ccc(/C=C3\SC(=O)N(Cc4ccc(C(=O)O)cc4)C3=O)cc2)cc1,> 64,> 64,> 64,> 64,,,,,,,,
O=C(O)c1ccc(CN2C(=O)S/C(=C\c3ccc(/C=C/C(=O)c4ccccc4O)cc3)C2=O)cc1,> 64,> 64,> 64,> 64,,,,,,,,
O=C(O)c1ccc(CN2C(=O)S/C(=C\c3ccc(/C=C/C(=O)c4cccc(O)c4)cc3)C2=O)cc1,4,> 64,> 64,2,2,1,2,1,,,,
O=C(O)c1ccc(CN2C(=O)S/C(=C\c3ccc(/C=C/C(=O)c4ccc(O)cc4)cc3)C2=O)cc1,> 64,> 64,> 64,> 64,,,,,,,,
COC(=O)c1ccc(CN2C(=O)S/C(=C\c3ccc(/C=C/C(=O)c4ccc(O)cc4)cc3)C2=O)cc1,> 64,> 64,> 64,> 64,,,,,,,,
O=C(O)c1ccc(CN2C(=O)S/C(=C\c3ccc(/C=C/C(=O)c4ccccc4)cc3)C2=O)cc1,2,> 64,> 64,1,2,0.5,2,1,8,64,8,64
COC(=O)c1ccc(CN2C(=O)S/C(=C\c3ccc(/C=C/C(=O)c4ccc(OC)cc4)cc3)C2=O)cc1,> 64,> 64,> 64,> 64,,,,,,,,
CCn1cc(C(=O)O)c(=O)c2cc(F)c(N3CCNCC3)cc21 [NORFLOXACIN],2,16,16,2,> 64,4,> 64,8,,,,
Cc1onc(-c2ccccc2)c1C(=O)N[C@@H]1C(=O)N2[C@@H]1SC(C)(C)[C@@H]2C(=O)O [OXACILLIN],1,> 64,> 64,1,1,> 64,1,> 64,,,,
